# Test results from ChEMBL document CHEMBL2311435, “Development of 18F-labeled picolinamide probes for PET imaging of malignant melanoma” (J Med Chem, 2013).
# How the values were obtained:
# Nucleic Acid [1] = experiment: Ratio of drug uptake in tumor to lungs of C57BL/6 mouse xenografted with mouse B16F10 cells at 3.7 MBq, iv after 2 hrs by gamma-scintillation counting analysis; type: ADME, organism-based, B16-F10; settings: in vivo
# Procedure, shortened: (§1)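 Same subcutaneous B16F10 model and tail-vein dose of about 3.7 MBq (100 μCi), n = 4 per group. Dissection at 1 or 2 h p.i. Gamma-counter %ID/g of tumor divided by that of blood, lung, liver or muscle, given as mean ± SD.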
# Mus musculus [2] = experiment: Biodistribution in eye of C57BL/6 mouse xenografted with mouse B16F10 cells at 3.7 MBq, iv after 2 hrs by gamma-scintillation counting analysis; type: ADME, organism-based, B16-F10; settings: in vivo
# Procedure, shortened: (§2)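 1.0 × 10^6 B16F10 cells in PBS injected subcutaneously into the right shoulder of C57BL/6 mice, grown to 0.5 cm (~10 day). Tail-vein injection of about 3.7 MBq (100 μCi) 18F probe in PBS (0.1 M, pH 7.4). Killed at 1.0 or 2.0 h p.i. (n = 4 per group). Tissues excised, weighed and gamma-counted; uptake expressed as %ID/g, mean ± SD.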
# Intestine [3] = experiment: Biodistribution in intestine of C57BL/6 mouse xenografted with mouse B16F10 cells at 3.7 MBq, iv after 1 hr by gamma-scintillation counting analysis; type: ADME, organism-based, B16-F10; settings: in vivo; procedure, shortened: as §2
# Nucleic Acid [4] = experiment: Ratio of drug uptake in tumor to liver of C57BL/6 mouse xenografted with mouse B16F10 cells at 3.7 MBq, iv after 1 hr by gamma-scintillation counting analysis; type: ADME, organism-based, B16-F10; settings: in vivo; procedure, shortened: as §1
# Muscle tissue [5] = experiment: Biodistribution in muscle of C57BL/6 mouse xenografted with mouse B16F10 cells at 3.7 MBq, iv after 2 hrs by gamma-scintillation counting analysis; type: ADME, organism-based, B16-F10; settings: in vivo; procedure, shortened: as §2
# Bone [6] = experiment: Biodistribution in bone of C57BL/6 mouse xenografted with mouse B16F10 cells at 3.7 MBq, iv after 1 hr by gamma-scintillation counting analysis; type: ADME, organism-based, Bone element, B16-F10; settings: in vivo; procedure, shortened: as §2
# Heart [7] = experiment: Biodistribution in heart of C57BL/6 mouse xenografted with mouse B16F10 cells at 3.7 MBq, iv after 1 hr by gamma-scintillation counting analysis; type: ADME, organism-based, B16-F10; settings: in vivo; procedure, shortened: as §2
# Muscle tissue [8] = experiment: Biodistribution in muscle of C57BL/6 mouse xenografted with mouse B16F10 cells at 3.7 MBq, iv after 1 hr by gamma-scintillation counting analysis; type: ADME, organism-based, B16-F10; settings: in vivo; procedure, shortened: as §2
# Mus musculus [9] = experiment: Biodistribution in tumor of C57BL/6 mouse xenografted with mouse B16F10 cells at 3.7 MBq, iv after 1 hr by gamma-scintillation counting analysis; type: ADME, organism-based, Neoplasm, B16-F10; settings: in vivo; procedure, shortened: as §2
# Pancreas [10] = experiment: Biodistribution in pancreas of C57BL/6 mouse xenografted with mouse B16F10 cells at 3.7 MBq, iv after 2 hrs by gamma-scintillation counting analysis; type: ADME, organism-based, B16-F10; settings: in vivo; procedure, shortened: as §2
# Nucleic Acid [11] = experiment: Ratio of drug uptake in tumor to muscle of C57BL/6 mouse xenografted with mouse B16F10 cells at 3.7 MBq, iv after 1 hr by gamma-scintillation counting analysis; type: ADME, organism-based, B16-F10; settings: in vivo; procedure, shortened: as §1
# Nucleic Acid [12] = experiment: Ratio of drug uptake in tumor to blood of C57BL/6 mouse xenografted with mouse B16F10 cells at 3.7 MBq, iv after 1 hr by gamma-scintillation counting analysis; type: ADME, organism-based, B16-F10; settings: tumour; procedure, shortened: as §1
# Mus musculus [13] = experiment: Biodistribution in lungs of C57BL/6 mouse xenografted with mouse B16F10 cells at 3.7 MBq, iv after 1 hr by gamma-scintillation counting analysis; type: ADME, organism-based, Lung, B16-F10; settings: in vivo; procedure, shortened: as §2
# Intestine [14] = experiment: Biodistribution in intestine of C57BL/6 mouse xenografted with mouse B16F10 cells at 3.7 MBq, iv after 2 hrs by gamma-scintillation counting analysis; type: ADME, organism-based, B16-F10; settings: in vivo; procedure, shortened: as §2
# Spleen [15] = experiment: Biodistribution in spleen of C57BL/6 mouse xenografted with mouse B16F10 cells at 3.7 MBq, iv after 1 hr by gamma-scintillation counting analysis; type: ADME, organism-based, B16-F10; settings: in vivo; procedure, shortened: as §2
# Bone [16] = experiment: Biodistribution in bone of C57BL/6 mouse xenografted with mouse B16F10 cells at 3.7 MBq, iv after 2 hrs by gamma-scintillation counting analysis; type: ADME, organism-based, Bone element, B16-F10; settings: in vivo; procedure, shortened: as §2
# Kidney [17] = experiment: Biodistribution in kidney of C57BL/6 mouse xenografted with mouse B16F10 cells at 3.7 MBq, iv after 2 hrs by gamma-scintillation counting analysis; type: ADME, organism-based, B16-F10; settings: in vivo; procedure, shortened: as §2
# Heart [18] = experiment: Biodistribution in heart of C57BL/6 mouse xenografted with mouse B16F10 cells at 3.7 MBq, iv after 2 hrs by gamma-scintillation counting analysis; type: ADME, organism-based, B16-F10; settings: in vivo; procedure, shortened: as §2
# Brain [19] = experiment: Biodistribution in brain of C57BL/6 mouse xenografted with mouse B16F10 cells at 3.7 MBq, iv after 2 hrs by gamma-scintillation counting analysis; type: ADME, organism-based, B16-F10; settings: in vivo; procedure, shortened: as §2
# Zone of skin [20] = experiment: Biodistribution in skin of C57BL/6 mouse xenografted with mouse B16F10 cells at 3.7 MBq, iv after 1 hr by gamma-scintillation counting analysis; type: ADME, organism-based, B16-F10; settings: in vivo; procedure, shortened: as §2
# Nucleic Acid [21] = experiment: Ratio of drug uptake in tumor to lungs of C57BL/6 mouse xenografted with mouse B16F10 cells at 3.7 MBq, iv after 1 hr by gamma-scintillation counting analysis; type: ADME, organism-based, B16-F10; settings: in vivo; procedure, shortened: as §1
# Nucleic Acid [22] = experiment: Ratio of drug uptake in tumor to muscle of C57BL/6 mouse xenografted with mouse B16F10 cells at 3.7 MBq, iv after 2 hrs by gamma-scintillation counting analysis; type: ADME, organism-based, B16-F10; settings: in vivo; procedure, shortened: as §1
# Stomach [23] = experiment: Biodistribution in stomach of C57BL/6 mouse xenografted with mouse B16F10 cells at 3.7 MBq, iv after 1 hr by gamma-scintillation counting analysis; type: ADME, organism-based, B16-F10; settings: in vivo; procedure, shortened: as §2
# Nucleic Acid [24] = experiment: Ratio of drug uptake in tumor to liver of C57BL/6 mouse xenografted with mouse B16F10 cells at 3.7 MBq, iv after 2 hrs by gamma-scintillation counting analysis; type: ADME, organism-based, B16-F10; settings: in vivo; procedure, shortened: as §1
# Stomach [25] = experiment: Biodistribution in stomach of C57BL/6 mouse xenografted with mouse B16F10 cells at 3.7 MBq, iv after 2 hrs by gamma-scintillation counting analysis; type: ADME, organism-based, B16-F10; settings: in vivo; procedure, shortened: as §2
# Nucleic Acid [26] = experiment: Ratio of drug uptake in tumor to blood of C57BL/6 mouse xenografted with mouse B16F10 cells at 3.7 MBq, iv after 2 hrs by gamma-scintillation counting analysis; type: ADME, organism-based, B16-F10; settings: tumour; procedure, shortened: as §1
# Blood [27] = experiment: Biodistribution in blood of C57BL/6 mouse xenografted with mouse B16F10 cells at 3.7 MBq, iv after 1 hr by gamma-scintillation counting analysis; type: ADME, organism-based, B16-F10; settings: in vivo; procedure, shortened: as §2
# Mus musculus [28] = experiment: Biodistribution in eye of C57BL/6 mouse xenografted with mouse B16F10 cells at 3.7 MBq, iv after 1 hr by gamma-scintillation counting analysis; type: ADME, organism-based, B16-F10; settings: in vivo; procedure, shortened: as §2
# Blood [29] = experiment: Biodistribution in blood of C57BL/6 mouse xenografted with mouse B16F10 cells at 3.7 MBq, iv after 2 hrs by gamma-scintillation counting analysis; type: ADME, organism-based, B16-F10; settings: in vivo; procedure, shortened: as §2
# Mus musculus [30] = experiment: Biodistribution in tumor of C57BL/6 mouse xenografted with mouse B16F10 cells at 3.7 MBq, iv after 2 hrs by gamma-scintillation counting analysis; type: ADME, organism-based, Neoplasm, B16-F10; settings: in vivo; procedure, shortened: as §2
# Kidney [31] = experiment: Biodistribution in kidney of C57BL/6 mouse xenografted with mouse B16F10 cells at 3.7 MBq, iv after 1 hr by gamma-scintillation counting analysis; type: ADME, organism-based, B16-F10; settings: in vivo; procedure, shortened: as §2
# Liver [32] = experiment: Biodistribution in liver of C57BL/6 mouse xenografted with mouse B16F10 cells at 3.7 MBq, iv after 1 hr by gamma-scintillation counting analysis; type: ADME, organism-based, B16-F10; settings: in vivo; procedure, shortened: as §2
# [33] = Drug uptake in tumor of C57BL/6 mouse xenografted with mouse B16F10 cells at 3.7 MBq, iv after 0.5 hrs by PET imaging analysis; type: ADME, organism-based, Neoplasm, B16-F10; settings: in vivo
# Procedure, shortened: (§3)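 Static small-animal PET at 0.5, 1 and 2 h after tail-vein injection of ~3.7 MBq (100 μCi) into B16F10-bearing C57BL/6 mice (n = 4 per probe). Isoflurane anesthesia, 5% induction and 2% maintenance in O2. Decay-corrected images. ROI-derived %ID/g assumes 1 g/ml density, without attenuation correction. Mean ± SD.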
# Spleen [34] = experiment: Biodistribution in spleen of C57BL/6 mouse xenografted with mouse B16F10 cells at 3.7 MBq, iv after 2 hrs by gamma-scintillation counting analysis; type: ADME, organism-based, B16-F10; settings: in vivo; procedure, shortened: as §2
# [35] = Drug uptake in tumor of C57BL/6 mouse xenografted with mouse B16F10 cells at 3.7 MBq, iv after 1 hr by PET imaging analysis; type: ADME, organism-based, Neoplasm, B16-F10; settings: in vivo; procedure, shortened: as §3
# Zone of skin [36] = experiment: Biodistribution in skin of C57BL/6 mouse xenografted with mouse B16F10 cells at 3.7 MBq, iv after 2 hrs by gamma-scintillation counting analysis; type: ADME, organism-based, B16-F10; settings: in vivo; procedure, shortened: as §2
# Brain [37] = experiment: Biodistribution in brain of C57BL/6 mouse xenografted with mouse B16F10 cells at 3.7 MBq, iv after 1 hr by gamma-scintillation counting analysis; type: ADME, organism-based, B16-F10; settings: in vivo; procedure, shortened: as §2
# [38] = Drug uptake in tumor of C57BL/6 mouse xenografted with mouse B16F10 cells at 3.7 MBq, iv after 2 hrs by PET imaging analysis; type: ADME, organism-based, Neoplasm, B16-F10; settings: in vivo; procedure, shortened: as §3
# Pancreas [39] = experiment: Biodistribution in pancreas of C57BL/6 mouse xenografted with mouse B16F10 cells at 3.7 MBq, iv after 1 hr by gamma-scintillation counting analysis; type: ADME, organism-based, B16-F10; settings: in vivo; procedure, shortened: as §2
# Liver [40] = experiment: Biodistribution in liver of C57BL/6 mouse xenografted with mouse B16F10 cells at 3.7 MBq, iv after 2 hrs by gamma-scintillation counting analysis; type: ADME, organism-based, B16-F10; settings: in vivo; procedure, shortened: as §2
# Mus musculus [41] = experiment: Biodistribution in lungs of C57BL/6 mouse xenografted with mouse B16F10 cells at 3.7 MBq, iv after 2 hrs by gamma-scintillation counting analysis; type: ADME, organism-based, Lung, B16-F10; settings: in vivo; procedure, shortened: as §2
smiles,measurement,setting,value
CCN(CC)CCNC(=O)c1cc([18F])ccn1,Ratio,Nucleic Acid [1],9.46
same,Drug uptake,Mus musculus [2],32.45 % ID/g
same,Drug uptake,Intestine [3],2.28 % ID/g
same,Ratio,Nucleic Acid [4],3.85
same,Drug uptake,Muscle tissue [5],0.2 % ID/g
same,Drug uptake,Bone [6],11.29 % ID/g
same,Drug uptake,Heart [7],0.6 % ID/g
same,Drug uptake,Muscle tissue [8],0.6 % ID/g
same,Drug uptake,Mus musculus [9],7.54 % ID/g
same,Drug uptake,Pancreas [10],0.44 % ID/g
same,Ratio,Nucleic Acid [11],13.12
same,Ratio,Nucleic Acid [12],28.32
same,Drug uptake,Mus musculus [13],0.88 % ID/g
same,Drug uptake,Intestine [14],0.98 % ID/g
same,Drug uptake,Spleen [15],1.09 % ID/g
same,Drug uptake,Bone [16],10.27 % ID/g
same,Drug uptake,Kidney [17],0.69 % ID/g
same,Drug uptake,Heart [18],0.37 % ID/g
same,Drug uptake,Brain [19],0.24 % ID/g
same,Drug uptake,Zone of skin [20],0.73 % ID/g
same,Ratio,Nucleic Acid [21],8.81
same,Ratio,Nucleic Acid [22],27.75
same,Drug uptake,Stomach [23],2.24 % ID/g
same,Ratio,Nucleic Acid [24],4.16
same,Drug uptake,Stomach [25],1.64 % ID/g
same,Ratio,Nucleic Acid [26],44.33
same,Drug uptake,Blood [27],0.33 % ID/g
same,Drug uptake,Mus musculus [28],35.96 % ID/g
same,Drug uptake,Blood [29],0.15 % ID/g
same,Drug uptake,Mus musculus [30],8.66 % ID/g
same,Drug uptake,Kidney [31],1.34 % ID/g
same,Drug uptake,Liver [32],2.07 % ID/g
same,Drug uptake,[33],9.52 % ID/g
same,Drug uptake,Spleen [34],0.31 % ID/g
same,Drug uptake,[35],8.97 % ID/g
same,Drug uptake,Zone of skin [36],0.63 % ID/g
same,Drug uptake,Brain [37],0.49 % ID/g
same,Drug uptake,[38],9.73 % ID/g
same,Drug uptake,Pancreas [39],1.06 % ID/g
same,Drug uptake,Liver [40],1.41 % ID/g
same,Drug uptake,Mus musculus [41],0.59 % ID/g
